Assay results reported in PMC3201811 (Journal of inorganic biochemistry, 2011).

Legend:
[1] = system: Jurkat-CN cells; test: PS exposure; format: cell-based, human; details: 24 h
Outline: (§1)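 Jurkat cells with Bak knocked down by RNA interference, and empty-vector controls (CN), were exposed to test compound for 24 h; cisplatin at 25 μM served as reference. Samples were diluted to 1 ml and read by flow cytometry.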

[2] = system: Jurkat-shBak cells; test: PS exposure; format: cell-based, human; details: 24 h
Outline: as §1

[3] = system: Jurkat-shBak cells; test: Necrotic versus apoptotic cell death, Trypan blue staining and morphology; format: cell-based, human; details: 24 h
[4] = system: Jurkat-CN cells; test: Necrotic versus apoptotic cell death, Trypan blue staining and morphology; format: cell-based, human; details: control Jurkat cells, 24 h
Outline: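 Jurkat-CN (empty-vector) and Jurkat-shBak cells were treated with test compound or cisplatin for 24 h, then stained with Trypan blue. Stained cells were scored as necrotic. Unstained cells showing blebbing and/or chromatin condensation were scored as apoptotic. Values are mean ± SD of three independent experiments.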

[5] = system: Jurkat cells; test: Growing potential after removal of compounds and NAC, Trypan blue counting; format: cell-based, human; details: 24h treatment with compound alone, viable cells 24 h and 48 h after removal
Outline: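 Jurkat cells were treated with test compound, with or without NAC, for 24 h. They were then washed and transferred to fresh medium. Total cell number and viability were measured 24 and 48 h after removal of compound and NAC, by Trypan blue staining and counting in a Neubauer haemocytometer. Values are mean ± SD of three independent experiments.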

[6] = system: PBMC from healthy donors; test: Cytotoxicity, cell death by annexinV-PE labeling and flow cytometry, 24 h; format: cell-based, human; details: 25 μM
Outline: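 PBMC came from healthy donors, were freshly isolated by Ficoll-Paque density centrifugation and kept in complete RPMI 1640 medium. They were exposed to a range of test compound concentrations for 24 h. Positive cells were quantified by flow cytometry. Values are mean ± SD of three independent experiments.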

[7] = cited from earlier work
[8] = system: Jurkat cells; test: Protection by antioxidants; format: cell-based, human; details: 24 h, superoxide scavenger MnTBAP
Outline: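 Jurkat cells were cultured for 24 h with test compound alone or together with MnTBAP (superoxide anion scavenger), glutathione or N-acetylcysteine. Collapse of mitochondrial transmembrane potential was measured at the end by flow cytometry. Values are mean ± SD of 4 independent experiments.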

[9] = system: Jurkat cells; test: Cytotoxicity, cell death by annexinV-PE labeling and flow cytometry, 24 h; format: cell-based, human
Outline: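 Jurkat (clone E6.1) in RPMI 1640 with 5% FCS, L-glutamine and penicillin/streptomycin, seeded at 3×10⁵ cells/ml. Cells were exposed to a range of test compound concentrations for 24 h. Fluorescent cells were counted by flow cytometry. Values are mean ± SD of three independent experiments.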

Molecule | death of cells ([1]; 25 μM, Jurkat control (CN) cells) | sensitivity of Jurkat-shBak cells, in words [2] | type of cell death (necrosis versus apoptosis) [3] | type of cell death (necrosis versus apoptosis) [4] | cells bound annexin V-PE ([1]; 10 μM, control Jurkat cells) | growing potential after transfer to fresh medium [5] | dead cells [6] | time stable in solution [7] | protection from toxicity by MnTBAP [8] | IC50 [9] | killing of cells ([9]; 25 μM)
N.N.[Cl][Pt][Cl] [cisplatin, reference compound] | around 60% | completely resistant |  |  |  |  |  |  |  |  | 
[Au{κ^2-C,N-C6H4(PPh2=N(C6H5)-2}(P{Cp(m-C6H4-SO3Na)2} 3)Cl]PF6 [compound 3] |  | almost completely resistant | both apoptotic and necrotic cell death were prevented | necrosis and apoptosis at similar levels | around 50% | A fraction of cells | 33.5% | ≤ 24 h | almost completely protected | 16.1 µM | 96%
